Laboratory results taken from ChEMBL document CHEMBL4373644, “Fungal natural alkaloid schizocommunin activates the aryl hydrocarbon receptor pathway” (Medchemcomm, 2019).
Blank lines part the entries; values can stand above or below the compound they belong to.

What was measured:
Huh-7 [1] = test: Cytotoxicity against human HuH7 cells assessed as reduction in metabolic activity after 24 hrs by MTT assay; format: ADME, cell-based; settings: Huh-7, 24 h
Outline: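 Huh7 cells seeded 10 000 per well, next day given serial dilutions of 0.012–200 μM (2% final DMSO) for 24 h. After a PBS wash, cells incubated 3 h with MTT at 2.5 mg mL–1; crystals dissolved in DMSO, absorbance read at 562 nm and normalised to mock; EC50 from dose–response curve.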

CYP1B1 (via AhR) [2] = target: T1, CYP1B1 (via AhR) (Homo sapiens, UniProt P35869); test: Agonist activity at AhR in human HuH7 cells assessed as increase in CYP1B1 expression at 10 uM after 24 hrs by microarray analysis relative to control; format: ADME, cell-based; settings: read-out: FC
T1 sequence (P35869 whole entry): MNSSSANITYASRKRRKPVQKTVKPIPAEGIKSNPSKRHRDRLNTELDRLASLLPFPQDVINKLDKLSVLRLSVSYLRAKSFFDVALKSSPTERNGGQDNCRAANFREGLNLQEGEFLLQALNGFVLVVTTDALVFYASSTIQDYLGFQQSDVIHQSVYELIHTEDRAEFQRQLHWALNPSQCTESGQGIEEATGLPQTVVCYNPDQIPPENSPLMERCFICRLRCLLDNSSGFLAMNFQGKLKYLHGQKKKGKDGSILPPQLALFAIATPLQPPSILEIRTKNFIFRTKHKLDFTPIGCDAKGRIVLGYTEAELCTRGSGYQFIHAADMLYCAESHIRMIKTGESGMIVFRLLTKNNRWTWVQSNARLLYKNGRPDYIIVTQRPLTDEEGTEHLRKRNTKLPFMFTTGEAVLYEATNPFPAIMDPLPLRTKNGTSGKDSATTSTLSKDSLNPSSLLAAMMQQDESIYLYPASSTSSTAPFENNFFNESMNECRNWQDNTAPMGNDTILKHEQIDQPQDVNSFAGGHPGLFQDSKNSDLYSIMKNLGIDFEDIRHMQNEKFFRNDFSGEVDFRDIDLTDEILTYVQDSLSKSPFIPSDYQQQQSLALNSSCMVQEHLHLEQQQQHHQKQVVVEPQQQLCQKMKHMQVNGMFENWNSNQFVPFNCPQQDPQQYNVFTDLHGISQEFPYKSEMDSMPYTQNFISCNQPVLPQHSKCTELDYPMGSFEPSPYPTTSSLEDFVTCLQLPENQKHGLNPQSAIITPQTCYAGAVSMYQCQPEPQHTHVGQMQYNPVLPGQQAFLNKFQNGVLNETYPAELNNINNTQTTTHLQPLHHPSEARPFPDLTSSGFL
Outline: (§1)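 Transcriptome screen in Huh7 cells seeded 2.75 × 10^5 per well and treated 24 h with 10 μM or 0.5 μM compound (0.1% final DMSO) or DMSO mock. RNA isolated by column kit and profiled on microarray; expression given as fold change versus mock.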

CYP1A1 (via AhR) [3] = target: T2, CYP1A1 (via AhR) (Homo sapiens, UniProt P35869); test: Agonist activity at AhR in human HuH7 cells assessed as increase in CYP1A1 expression at 10 uM after 24 hrs by microarray analysis relative to control; format: ADME, cell-based; settings: read-out: FC; outline: as §1
T2 sequence (P35869 whole entry): T1 sequence (P35869 whole entry)

[4] = target: T3, AhR (aryl hydrocarbon receptor) (Homo sapiens, UniProt P35869); test: Agonist activity at AhR in human HuH7 cells at 10 uM after 24 hrs by renilla luciferase reporter gene assay relative to control; format: cell-based; settings: read-out: FC
T3 sequence (P35869 whole entry): T1 sequence (P35869 whole entry)
Outline: (§2)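 Huh7 cells seeded 20 000 per well, next day co-transfected with XRE-driven firefly luciferase (pGL4.43 luc2P/XRE) and Renilla plasmids by lipofection. A day later treated 24 h at 0.1, 0.5, 5 or 10 μM, 1% final DMSO, then lysed. Luciferase read in technical triplicate; signal normalised to Renilla and to DMSO vehicle.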

[5] = target: T4, Aryl hydrocarbon receptor (Homo sapiens, UniProt P35869); test: Agonist activity at AhR in human A549 cells assessed as increase in ALDH3A1 expression at 10 uM after 24 hrs by q-RT-PCR analysis; format: cell-based; settings: a549, 24 h
T4 sequence (P35869 whole entry): T1 sequence (P35869 whole entry)
Outline: (§3)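 A549 lung carcinoma cells grown at 37 °C in DMEM with 10% FBS, seeded 2.75 × 10^5 per well one day ahead. Treated 24 h with 10 μM or 0.5 μM compound in 0.1% final DMSO; mock was DMSO only. RNA then analysed by RT-qPCR, normalised to 18S rRNA, 2–ΔΔCt fold change vs mock; n = 3; two-tailed unpaired t-test, p < 0.05.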

[6] = target: T4, Aryl hydrocarbon receptor; test: Agonist activity at AhR in human HuH7 cells assessed as increase in UGT1A expression at 10 uM after 24 hrs by RT-qPCR analysis; format: ADME, cell-based
Outline: (§4)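 Huh7 hepatoma cells in DMEM with 10% FBS at 37 °C, seeded 2.75 × 10^5 per well the day before. Exposed 24 h to 10 μM or 0.5 μM compound, 0.1% final DMSO, against DMSO-only mock. RT-qPCR with 18S rRNA normalisation; fold change by 2–ΔΔCt relative to mock; n = 5; unpaired two-tailed t-test, p < 0.05.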

[7] = target: T4, Aryl hydrocarbon receptor; test: Agonist activity at AhR in human HuH7 cells assessed as increase in CYP1B1 expression at 10 uM after 24 hrs by RT-qPCR analysis; format: ADME, cell-based; outline: as §4
[8] = target: T4, Aryl hydrocarbon receptor; test: Agonist activity at AhR in human HuH7 cells after 24 hrs by renilla luciferase reporter gene assay; format: cell-based; outline: as §2
[9] = target: T4, Aryl hydrocarbon receptor; test: Agonist activity at AhR in human HuH7 cells assessed as reduction in ALDH3A1 expression at 10 uM after 24 hrs by q-RT-PCR analysis relative to control; format: cell-based; outline: as §4
[10] = target: T4, Aryl hydrocarbon receptor; test: Agonist activity at AhR in human HuH7 cells assessed as effect on GSTA1 expression at 10 uM after 24 hrs by qRT-PCR analysis; format: cell-based; outline: as §4
[11] = target: T4, Aryl hydrocarbon receptor; test: Agonist activity at AhR in human A549 cells assessed as increase in UGT1A expression at 10 uM after 24 hrs by RT-qPCR analysis; format: ADME, cell-based; settings: a549, 24 h; outline: as §3
CYP1A1 (via AhR) [12] = target: T2, CYP1A1 (via AhR); test: Agonist activity at AhR in human HuH7 cells assessed as increase in CYP1A1 expression at 0.5 uM after 24 hrs by microarray analysis relative to control; format: ADME, cell-based; settings: read-out: FC; outline: as §1
Huh-7 [13] = test: Effect on XAP2 expression in human HuH7 cells at 0.5 uM after 24 hrs by qRT-PCR analysis; format: ADME, cell-based; settings: huh-7, 24 h; outline: as §4
A549 [14] = test: Effect on AhR expression in human A549 cells at 0.5 uM after 24 hrs by qRT-PCR analysis; format: ADME, cell-based; settings: a549, 24 h; outline: as §3
[15] = target: T4, Aryl hydrocarbon receptor; test: Agonist activity at AhR in human HuH7 cells assessed as increase in UGT1A expression at 0.5 uM after 24 hrs by RT-qPCR analysis; format: ADME, cell-based; outline: as §4
A549 [16] = test: Effect on XAP2 expression in human A549 cells at 0.5 uM after 24 hrs by qRT-PCR analysis; format: ADME, cell-based; settings: a549, 24 h; outline: as §3
[17] = target: T4, Aryl hydrocarbon receptor; test: Agonist activity at AhR in human HuH7 cells assessed as effect on GSTA1 expression at 0.5 uM after 24 hrs by qRT-PCR analysis; format: cell-based; outline: as §4
Huh-7 [18] = test: Effect on AhR expression in human HuH7 cells at 0.5 uM after 24 hrs by qRT-PCR analysis; format: ADME, cell-based; settings: huh-7, 24 h; outline: as §4
[19] = target: T4, Aryl hydrocarbon receptor; test: Agonist activity at AhR in human A549 cells assessed as increase in UGT1A expression at 0.5 uM after 24 hrs by RT-qPCR analysis; format: ADME, cell-based; settings: a549, 24 h; outline: as §3
[20] = target: T4, Aryl hydrocarbon receptor; test: Agonist activity at AhR in human HuH7 cells assessed as effect on ALDH3A1 expression at 0.5 uM after 24 hrs by q-RT-PCR analysis; format: cell-based; outline: as §4
[21] = target: T4, Aryl hydrocarbon receptor; test: Agonist activity at AhR in human A549 cells assessed as increase in CYP1B1 expression at 0.5 uM after 24 hrs by RT-qPCR analysis; format: ADME, cell-based; settings: a549, 24 h; outline: as §3
CYP1B1 (via AhR) [22] = target: T1, CYP1B1 (via AhR); test: Agonist activity at AhR in human HuH7 cells assessed as increase in CYP1B1 expression at 0.5 uM after 24 hrs by microarray analysis relative to control; format: ADME, cell-based; settings: read-out: FC; outline: as §1
[23] = target: T4, Aryl hydrocarbon receptor; test: Agonist activity at AhR in human A549 cells assessed as increase in CYP1A1 expression at 0.5 uM after 24 hrs by RT-qPCR analysis; format: ADME, cell-based; settings: a549, 24 h; outline: as §3

fold induction at 24 h, 10 µM (CYP1B1 (via AhR) [2]): 8.6
fold induction at 24 h, 10 µM (CYP1A1 (via AhR) [3]): 10.5
fold induction at 24 h, 10 µM [4]: ≤ 17
Activity [5]: Active
Activity [6]: Active
Activity [7]: Active
Activity [8]: Dose-dependent effect
fold change (FC) [9]: 0.65
Activity [10]: Not Active
Activity [11]: Active
Structure (SMILES): O=C1Nc2ccccc2/C1=C/c1nc2ccccc2c(=O)[nH]1
EC50 (Huh-7 [1]): 31.3 µM

fold induction at 24 h, 0.5 µM (CYP1A1 (via AhR) [12]): 3.28
Activity (Huh-7 [13]): Not Active
Activity (A549 [14]): Not Active
Activity [15]: Active
Activity (A549 [16]): Not Active
Activity [17]: Not Active
Activity (Huh-7 [18]): Not Active
Activity [19]: Active
Activity [20]: Active
Activity [8]: Dose-dependent effect
Activity [21]: Active
fold induction at 24 h, 0.5 µM (CYP1B1 (via AhR) [22]): 1.35
Activity [23]: Active
Structure (SMILES): O=C1Nc2ccccc2/C1=C\c1nnc2ccccc2c1Cl
EC50 (Huh-7 [1]): 9.6 µM
